Experimental data: ChEMBL document CHEMBL4373713, “Effect of 1-Deoxynojirimycin Isolated from Mulberry Leaves on Glucose Metabolism and Gut Microbiota in a Streptozotocin-Induced Diabetic Mouse Model” (J Nat Prod, 2019)
Calls of active or inactive are those of the source. No cut-off for these calls is given here.

Legend:
[1] = test system: Mus musculus; assay: Antidiabetic activity in po dosed STZ-induced Kunming mouse model of diabetes assessed as increase in Bacteroidetes level in feces administered QD administered via gavage for 4 weeks by 16S rDNA based Illumina sequencing method; format: functional, organism-based
[2] = test system: Mus musculus; assay: Antidiabetic activity in STZ-induced Kunming mouse model of diabetes assessed as increase in Lactococcus level in feces at 31.25 to 125 mg/kg, po administered QD administered via gavage for 4 weeks by 16S rDNA based DNA sequencing analysis; format: functional, organism-based
[3] = test system: Mus musculus; assay: Antidiabetic activity in STZ-induced Kunming mouse model of diabetes assessed as down regulation of PEPCK expression level in liver at 62.5 to 125 m/kg, po administered QD administered via gavage for 4 weeks by Western blot analysis; format: functional, organism-based
In short: (§1)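 Livers from diabetic mice after 28 days of daily gavage (31.25–125 mg/kg) were homogenized and spun at 14 000g, 4 °C. Proteins were run on 10% SDS-PAGE and transferred to PVDF, then blocked in 5% milk for 1 h. Primary antibodies (GK, PK, PFK, PCB, PEPCK, FBPase, G-6-Pase, p-IR Tyr999, p-IRS-1 Ser307) were applied for 1 h at 25 °C, followed by HRP anti-rabbit IgG and ECL detection. Mean ± SD, Duncan's test.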

[4] = test system: Mus musculus; assay: Antidiabetic activity in STZ-induced Kunming mouse model of diabetes assessed as increase in Lactobacillus level in feces at 31.25 to 125 mg/kg, po administered QD administered via gavage for 4 weeks by 16S rDNA based Illumina sequencing method; format: functional, organism-based
[5] = test system: Mus musculus; assay: Antidiabetic activity in STZ-induced Kunming mouse model of diabetes assessed as increase in hepatic glycogen level at 31.25 to 125 m/kg, po administered QD administered via gavage for 4 weeks; format: functional, organism-based
In short: (§2)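 Diabetic mice (high-fat diet plus STZ 35 mg/kg i.p.) were dosed by gavage once daily for 28 days at 31.25–125 mg/kg. After an overnight fast at endpoint, liver and plasma were collected. ALT, hepatic glycogen and pyruvic acid were measured with commercial kits.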

[6] = test system: Mus musculus; assay: Antidiabetic activity in STZ-induced Kunming mouse model of diabetes assessed as decrease in Anaer-ostipes level in feces at 31.25 to 125 mg/kg, po administered QD administered via gavage for 4 weeks by 16S rDNA based DNA sequencing analysis; format: functional, organism-based
[7] = test system: Mus musculus; assay: Antidiabetic activity in STZ-induced Kunming mouse model of diabetes assessed as increase in LPL mRNA level at 31.25 to 125 m/kg, po administered QD administered via gavage for 4 weeks by RT-PCR analysis; format: functional, organism-based
In short: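 Liver RNA was Trizol-extracted and reverse-transcribed. qPCR ran 95 °C 10 min, then 45 cycles of 95 °C 15 s, 55 °C 20 s and 72 °C 30 s. LPL was normalized to β-actin and quantified by 2−ΔΔCt. Samples came from STZ/high-fat-diet diabetic mice gavaged daily for 28 days at 31.25–125 mg/kg.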

[8] = test system: Mus musculus; assay: Antidiabetic activity in STZ-induced Kunming mouse model of diabetes assessed as down regulation of fructose-1-6-phosphatase expression level in liver at 31.25 to 125 m/kg, po administered QD administered via gavage for 4 weeks by Western blot analysis; format: functional, organism-based; in short: as §1
[9] = test system: Mus musculus; assay: Antidiabetic activity in STZ-induced Kunming mouse model of diabetes assessed as decrease in Weis-sella level in feces at 31.25 to 125 mg/kg, po administered QD administered via gavage for 4 weeks by 16S rDNA based DNA sequencing analysis; format: functional, organism-based
[10] = test system: Mus musculus; assay: Antidiabetic activity in STZ-induced Kunming mouse model of diabetes assessed as increase in Bifidobacterium level in feces at 31.25 to 125 mg/kg, po administered QD administered via gavage for 4 weeks by 16S rDNA based Illumina sequencing method; format: functional, organism-based
[11] = test system: Mus musculus; assay: Antidiabetic activity in po dosed STZ-induced Kunming mouse model of diabetes assessed as reduction in ALT activity administered QD administered via gavage for 4 weeks; format: functional, organism-based; in short: as §2
[12] = test system: Mus musculus; assay: Antidiabetic activity in po dosed STZ-induced Kunming mouse model of diabetes assessed as decrease in IRS-1 (Ser 307 residues) expression in liver administered QD administered via gavage for 4 weeks by Western blot analysis; format: functional, organism-based; in short: as §1
[13] = test system: Mus musculus; assay: Antidiabetic activity in STZ-induced Kunming mouse model of diabetes assessed as decrease in Rumino-coccaceae UCG-014 level in feces at 31.25 to 125 mg/kg, po administered QD administered via gavage for 4 weeks by 16S rDNA based Illumina sequencing method; format: functional, organism-based
[14] = test system: Mus musculus; assay: Antidiabetic activity in STZ-induced Kunming mouse model of diabetes assessed as increase in GK expression level in liver at 62.5 to 125 m/kg, po administered QD administered via gavage for 4 weeks by Western blot analysis; format: functional, organism-based; in short: as §1
[15] = test system: Mus musculus; assay: Antidiabetic activity in STZ-induced diabetic Kunming mouse assessed as increase in body weight gain at 62.5 to 125 mg/kg, po QD administered via gavage for 4 weeks and measured every 3 days for 28 day
[16] = test system: Mus musculus; assay: Antidiabetic activity in STZ-induced Kunming mouse model of diabetes assessed as increase in PK expression level in liver at 62.5 to 125 m/kg, po administered QD administered via gavage for 4 weeks by Western blot analysis; format: functional, organism-based; in short: as §1
[17] = test system: Mus musculus; assay: Antidiabetic activity in STZ-induced Kunming mouse model of diabetes assessed as decrease in pyruvic acid level at 31.25 to 125 m/kg, po administered QD administered via gavage for 4 weeks; format: functional, organism-based; in short: as §2
[18] = test system: Mus musculus; assay: Antidiabetic activity in STZ-induced Kunming mouse model of diabetes assessed as decrease in Prevo-tellaceae Ga6A1 level in feces at 31.25 to 125 mg/kg, po administered QD administered via gavage for 4 weeks by 16S rDNA based DNA sequencing analysis; format: functional, organism-based
[19] = test system: Mus musculus; assay: Antidiabetic activity in STZ-induced Kunming mouse model of diabetes assessed as reduction in serum glucose level 125 mg/kg, po administered QD administered via gavage for 4 weeks and measured 4 weeks during compound dosing; format: functional, organism-based
In short: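 Fasting serum glucose was taken from the tail tip on days 0, 7, 14, 21 and 28 in STZ (35 mg/kg i.p.)/high-fat-diet Kunming mice. Mice were gavaged once daily at 31.25, 62.5 or 125 mg/kg in 0.5 mL, n=10 per group.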

[20] = test system: Mus musculus; assay: Antidiabetic activity in po dosed STZ-induced Kunming mouse model of diabetes assessed as increase in Firmicutes level in feces administered QD administered via gavage for 4 weeks by 16S rDNA based Illumina sequencing method; format: functional, organism-based
[21] = test system: Mus musculus; assay: Antidiabetic activity in STZ-induced Kunming mouse model of diabetes assessed as decrease in Bacteroidales S24-7 level in feces at 62.5 to 125 mg/kg, po administered QD administered via gavage for 4 weeks by 16S rDNA based DNA sequencing analysis; format: functional, organism-based

OC[C@H]1NC[C@H](O)[C@@H](O)[C@@H]1O was tested, and the Activity [1] was “Dose-dependent effect”, the Activity [2] was “inactive” and the Activity [3] was “Active”. For the same compound, the Activity [4] was “Active”, the Activity [5] was “Active” and the Activity [6] was “Active”. For the same compound, the Activity [7] was “Active”, the Activity [8] was “Active” and the Activity [9] was “Active”. For the same compound, the Activity [10] was “Active”, the Activity [11] was “Dose-dependent effect” and the Activity [12] was “Dose-dependent effect”. For the same compound, the Activity [13] was “Active”, the Activity [14] was “Active” and the Activity [15] was “Active”. For the same compound, the Activity [16] was “Active”, the Activity [17] was “Active” and the Activity [18] was “Active”. For the same compound, the Activity [19] was “Active”, the Activity [20] was “Dose-dependent effect” and the Activity [21] was “Active”.
